RAD54 inh – RAD54 (human) branch migration inhibition. Q92698. RAD54 Holliday junction branch migration, FAM/BHQ fluorescence. inhibition, % at 10.4 µM. 360,000 compounds, 0.14% hits. AID 602329;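 active = mean normalized replicate activity at least 40 and at least half of replicates scoring 40 or more; inconclusive = only one of the two criteria met; inactive = mean below 40 and under half of replicates reaching 40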;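 note: 0% = median of neutral control wells and 100% = median of positive control wells; inhibitors cause a drop in the FAM fluorescence signal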
RAD52 inh – blocks human RAD52 DNA annealing | recombinant RAD52 DNA annealing, FRET fluorescence | inhibition, % at 18.7 µM | 360,000 compounds, 0.46% hits;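 active = every replicate showing at least 50% inhibition; inconclusive = mean inhibition at least 50% but not in every replicate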
Target sequence (P43351 whole entry, looked up): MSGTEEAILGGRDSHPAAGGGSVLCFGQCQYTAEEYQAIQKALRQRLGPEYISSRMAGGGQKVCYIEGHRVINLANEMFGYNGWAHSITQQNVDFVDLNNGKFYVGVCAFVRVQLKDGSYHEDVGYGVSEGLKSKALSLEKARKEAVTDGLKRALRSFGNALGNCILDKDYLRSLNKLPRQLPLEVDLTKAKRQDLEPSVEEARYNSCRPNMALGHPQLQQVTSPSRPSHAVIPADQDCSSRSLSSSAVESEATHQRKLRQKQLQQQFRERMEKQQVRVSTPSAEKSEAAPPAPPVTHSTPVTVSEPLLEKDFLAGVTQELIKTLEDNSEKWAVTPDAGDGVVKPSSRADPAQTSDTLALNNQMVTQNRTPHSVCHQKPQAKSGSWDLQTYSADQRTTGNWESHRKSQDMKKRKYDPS
DNA FID counter – displaces DNA intercalator in HCV helicase counter-screen | 290,000 compounds, 0.17% hits | DNA fluorescent intercalator displacement, fluorescence | inhibition, % at 7.9 µM; in the data active = inhibition above about 37%;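 note: 0% = vehicle and 100% = reference compound; higher means more ethidium bromide displaced from hairpin DNA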
Apaf-1 inh – blocks human Apaf-1 apoptosome activity. reconstituted apoptosome caspase-3 activity, DEVD-Rh110 fluorescence. inhibition, % at 20 µM. 330,000 compounds, 0.71% hits. O14727. AID 489030; active = inhibition of at least 40% at 20 µM;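 note: plate controls were DMSO wells for no effect and DEVD-CHO caspase inhibitor wells for full effect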
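System: Apoptosome proteins | Medium: Hepes pH 7.5 with detergent and BSA | Also added: Cytochrome c trigger plus (Z-DEVD)2-Rh110 caspase-3 substrate | Incubation: 30 min compound preincubation, 50 min activation, room temperature | Detection: Rhodamine 110 fluorescence at Ex 480/Em 540 nm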
UBC13 polyUb – inhibitors of human UBC13 polyubiquitin chain formation; P61088; TR-FRET; 330,000 compounds, 0.47% hits; inhibition, % at 20 µM; in the data active = inhibition above about 45%, passing the limit was not always enough; inconclusive = no clear call, values can overlap the other calls
Target sequence (P61088 whole entry, looked up): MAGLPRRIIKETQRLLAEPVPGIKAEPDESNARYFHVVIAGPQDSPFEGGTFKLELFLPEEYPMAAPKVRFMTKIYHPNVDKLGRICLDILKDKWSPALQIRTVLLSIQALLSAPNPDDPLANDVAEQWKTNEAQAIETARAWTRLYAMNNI
Neddylation inh – blocks human cullin neddylation; P61081+Q13564; TR-FRET cullin neddylation, biochemical; calls only at 25 µM; 360,000 compounds, 0.58% hits; AID 651699; in the data active = inhibition above about 36%
Casp3 counter – counter-screen for UBC13 inhibitors: human caspase-3 inhibition | shares compounds with UBC13 polyUb | Recombinant caspase-3, Caspase-Glo 3/7 luminescence, 60 min | inhibition, % at 20 µM | 1,400 compounds, 4% hits | AID 488856;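 active = mean inhibition across replicates above about 26%, limit read from the data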;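 note: plate controls were DMSO with caspase-3 for no effect and DMSO wells lacking enzyme for full effect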
UBC13 conf – human UBC13 polyubiquitin inhibition, confirmed; shares compounds with UBC13 polyUb; UBC13 polyubiquitination, TR-FRET, biochemical; inhibition, % at 10 µM; 1,400 compounds, 68% hits; in the data active = inhibition above about 45%; inconclusive = no clear call, values can overlap the other calls
The depositor's hits bear a star; i = inactive; ? = inconclusive; · = no result shown; + = active, no number. Only some compounds are listed: those with a hit (about 1.6% of all), similar ones and a draw of the others.

SMILES	RAD54 inh	RAD52 inh	DNA FID counter	Apaf-1 inh	UBC13 polyUb	Neddylation inh	others
CN(C)CC(=O)N[C@@H]1CC[C@H](CCNC(=O)C2CCCCC2)O[C@@H]1CO	-7.3	3.3	·	·	·	·
O=C(c1cccc(S(=O)(=O)N2CCCC2)c1)N1CCCC(C(F)(F)F)C1 (stereo not given)	30.5	-16.1	·	20.6	72.7*	i	Casp3 counter=-3.0;UBC13 conf=108.6*
C[C@H](CO)N1C[C@H](C)[C@H](CN(C)C(=O)c2ccc3c(c2)OCO3)Oc2ncc(C3=CCCC3)cc2C1=O	3.2	-5.2	·	·	·	·
O=C(NCC1CCCCC1)C1(CC2CC(c3cccc(Br)c3)=NO2)CCNCC1 (stereo not given)	-14.4	-2.6	22.7	23.4	50.6*	i	Casp3 counter=4.6;UBC13 conf=52.3*
CC(C)(C)c1ccc(C(=O)N/N=C/c2ccccn2)cc1	-8.1	-25.5	-22.2	9.1	64.9*	i	Casp3 counter=4.6;UBC13 conf=87.3*
COc1ccc(OC)c(C=NNC(=O)c2ccccc2NS(=O)(=O)c2cccs2)c1	2.3	-66.2	·	-8.1	-4.2	+
Cc1nn(CC(=O)NCCCN2CCC(Cc3ccccc3)CC2)c(=O)c2cc(-c3ccccc3)nn12	-5.6	-8.5	6.9	15.9	92.9*	i	Casp3 counter=1.7;UBC13 conf=111.9*
CCC(=O)N/C(N)=N/c1nc(C)c2cc(C)c(C)cc2n1	7.6	-4.3	6.6	-14.5	9.1	i
COc1ccc2[nH]c(C)c(C(=O)CN3CCN(C/C=C/c4ccccc4)CC3)c2c1	26.3	·	38.5*	9.8	12.0	i
O=[N+]([O-])c1ccc(-c2ccc(/C=N/Nc3nc(NCc4ccccc4)nc(N4CCOCC4)n3)o2)cc1	·	·	-2.2	0.1	-30.3	i
Cc1cc(Nc2ccc3c(c2)OCCO3)c2ccccc2n1	·	3.6	2.3	-2.4	1.8	i
COCCn1c(=S)[nH]c2cc(C(=O)NCCCN3CCOCC3)ccc2c1=O	16.9	4.1	5.6	-4.4	2.1	i
COC(=O)C1=CN(c2ccc(OC)cc2)C=C(C(=O)OC)C1c1cc(OC)c(OC)cc1OC	-11.9	-10.9	-59.7	30.5	-7.6	+
CCC(=O)Nc1ccc2c(c1)C(=O)N(C)C[C@H](OC)[C@@H](C)CN(C(=O)C1CC1)[C@@H](C)CO2	-6.9	-1.4	·	·	·	·
CCc1ccc(-c2cc3c(=O)n(CC(=O)NCCCN4CCC(Cc5ccccc5)CC4)nc(C)n3n2)cc1	-2.9	7.5	1.4	25.0	60.2*	i	Casp3 counter=0.8;UBC13 conf=85.8*
CC(=O)Nc1cc(-c2cccc(CO)c2)cn2c(-c3ccc(F)cc3)cnc12	-16.1	-13.2	·	·	·	i
Cc1ccc(C(C(=O)NCC2CCCO2)N(C(=O)c2snc(C(N)=O)c2N)c2ccc(C)c(C)c2)o1 (stereo not given)	·	-7.6	-42.4	14.9	64.6*	i	Casp3 counter=-0.4;UBC13 conf=70.1*
C[C@H]1CN([C@@H](C)CO)S(=O)(=O)c2ccc(C#CCN(C)C)cc2O[C@H]1CN(C)C	-32.5	14.6	·	·	·	·
CCCc1nnc(NC(=O)c2nc(S(=O)(=O)Cc3cccc(C)c3)ncc2Cl)s1	0.5	-10.1	-60.0	-5.7	54.4*	i	Casp3 counter=5.3;UBC13 conf=61.6*
Cc1cc(C(=O)NNC(=S)NC(=O)/C=C/c2ccccc2Cl)n[nH]1	-0.5	-19.4	-10.3	-1.4	91.6*	i	Casp3 counter=-5.9;UBC13 conf=88.8*
COc1cccc(N2CCc3c(C)nc4ccc(Cl)cc4c32)c1	19.0	-32.3	1.6	·	·	·
Nc1c(Cl)ncnc1N/N=C/c1cccc(O)c1	·	-10.4	0.4	-13.9	61.9*	i	Casp3 counter=81.1*;UBC13 conf=-8.0
O=C(C1CC1)N1CC2(C1)[C@@H](c1ccccc1)[C@@H](CO)N2C(=O)c1cccnc1	·	-5.0	·	·	·	·
COc1cccc(-c2ccc(C#N)c(=O)[nH]2)c1	·	-2.2	-16.2	-14.4	7.1	+
CCOC(=O)c1ccc(NC(=O)c2nc[nH]c2C(=O)NCCCCCNC(=O)OC(C)(C)C)cc1	5.8	-10.2	·	34.8	45.3*	i	Casp3 counter=-1.8;UBC13 conf=21.7
SMILES	RAD54 inh	RAD52 inh	DNA FID counter	Apaf-1 inh	UBC13 polyUb	Neddylation inh	others
CCOC(=O)c1ccc(NC(=O)c2nc[nH]c2C(=O)NC2CCN(C(=O)OC(C)(C)C)CC2)cc1	6.2	-30.0	·	11.9	92.2*	·	Casp3 counter=-1.2;UBC13 conf=91.9*
CC1=CC(C)(C)n2c(O)c(N=NC(N)=S)c3cc(C)cc1c32	8.9	·	-15.8	7.0	56.8*	i	Casp3 counter=-2.8;UBC13 conf=52.0*
CC1(C)Cc2c(c(N3CCOCC3)nc3sc4c(N5CCOCC5)nnnc4c23)CS1	·	·	-1.3	37.7	-1.3	·
CCCCN1C(=N)N([C@@H](CCC)CN2CCC[C@H]2CN2C(N)=NC[C@H]2CC(C)C)C[C@H]1Cc1ccccc1	11.3	18.1	·	17.2	51.2*	i	Casp3 counter=2.2;UBC13 conf=37.8
COc1ccc2c3c([nH]c2c1)[C@@H](CO)N(C(=O)c1ccccc1)CC31CCN(C(=O)CC2CC2)CC1	·	3.5	·	·	·	·
CCCOc1ccc(/C=N/NC(=O)CSCc2ccc([N+](=O)[O-])cc2)cc1OCC	3.9	3.3	-7.0	12.7	90.4*	i	Casp3 counter=-3.5;UBC13 conf=93.3*
CO[C@@H]1CN(C)C(=O)c2ccc(NC(=O)c3ccccc3)cc2OC[C@H](C)N(C(=O)CN(C)C)C[C@@H]1C	-4.0	0.5	·	·	·	·
CC(C)C1Nc2ccc(S(N)(=O)=O)cc2C2C=CCC21 (stereo not given)	-16.1	·	3.8	38.6	0.6	i

High-throughput results from PubChem BioAssay.
